Source: ChEMBL document CHEMBL3046406, “Herbicidal potential of ophiobolins produced by Drechslera gigantea” (2006)
The source made the active and inactive calls. The rule behind the calls is not given here.

The compounds below were run on Digitaria sanguinalis (assay: Herbicidal activity against Digitaria sanguinalis (hairy crabgrass) assessed as diameter of leaf necrosis at 50 ug/ml measured after 2 days post compound treatment by leaf puncture assay).
Format: functional
Outline: (§1)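 Detached leaf segments (about 5 cm) from young greenhouse-grown plants, each with a superficial puncture lesion (0.5 mm) made by glass capillary. Compound dissolved in DMSO, diluted with distilled water (final DMSO 2%), 8 µL droplet applied. Segments held on moist filter paper at 25 °C under continuous fluorescent light (10000 lux). DMSO droplets as control. Necrosis scored visually on a 0–3 scale at day 2.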

| Compound | Activity |
| --- | --- |
| CC(C)=C[C@H]1C[C@H](C)[C@]2(CC[C@]3(C)C[C@@H]4C(C)=CC(=O)[C@H]4/C(C=O)=C\C[C@H]32)O1 [3-ANHYDRO-6-EPI-OPHIOBOLIN A] | inactive |

The compounds below were run on Avena sterilis subsp. ludoviciana (assay: Herbicidal activity against Avena sterilis subsp. ludoviciana assessed as diameter of leaf necrosis at 100 ug/ml measured after 2 days post compound treatment by leaf puncture assay).
Format: functional
Outline: as §1

| Compound | Activity |
| --- | --- |
| CC(C)=C[C@H]1C[C@H](C)[C@]2(CC[C@]3(C)C[C@@H]4C(C)=CC(=O)[C@H]4/C(C=O)=C\C[C@H]32)O1 [3-ANHYDRO-6-EPI-OPHIOBOLIN A] | inactive |

These compounds were tested on Diplotaxis erucoides (assay: Herbicidal activity against Diplotaxis erucoides assessed as diameter of leaf necrosis at 250 ug/ml measured after 2 days post compound treatment by leaf puncture assay).
Format: functional
Outline: as §1

| Compound | Activity |
| --- | --- |
| CC(C)=C[C@H]1C[C@H](C)[C@]2(CC[C@]3(C)C[C@@H]4C(C)=CC(=O)[C@H]4/C(C=O)=C\C[C@H]32)O1 [3-ANHYDRO-6-EPI-OPHIOBOLIN A] | >3 mm |

The compounds below were run on Oloptum miliaceum (assay: Herbicidal activity against Piptatherum miliaceum assessed as diameter of leaf necrosis at 50 ug/ml measured after 2 days post compound treatment by leaf puncture assay).
Format: functional
Outline: as §1

| Compound | Activity |
| --- | --- |
| CC(C)=C[C@H]1C[C@H](C)[C@]2(CC[C@]3(C)C[C@@H]4C(C)=CC(=O)[C@H]4/C(C=O)=C\C[C@H]32)O1 [3-ANHYDRO-6-EPI-OPHIOBOLIN A] | 1 mm |

Each compound was assayed on Setaria viridis (assay: Herbicidal activity against Setaria viridis assessed as diameter of leaf necrosis at 250 ug/ml measured after 2 days post compound treatment by leaf puncture assay).
Format: functional
Outline: as §1

| Compound | Activity |
| --- | --- |
| CC(C)=C[C@H]1C[C@H](C)[C@]2(CC[C@]3(C)C[C@@H]4C(C)=CC(=O)[C@H]4/C(C=O)=C\C[C@H]32)O1 [3-ANHYDRO-6-EPI-OPHIOBOLIN A] | 2 mm |

What follows are compounds tested on Avena sterilis subsp. ludoviciana (assay: Herbicidal activity against Avena sterilis subsp. ludoviciana assessed as diameter of leaf necrosis at 50 ug/ml measured after 2 days post compound treatment by leaf puncture assay).
Format: functional
Outline: as §1

| Compound | Activity |
| --- | --- |
| CC(C)=C[C@H]1C[C@H](C)[C@]2(CC[C@]3(C)C[C@@H]4C(C)=CC(=O)[C@H]4/C(C=O)=C\C[C@H]32)O1 [3-ANHYDRO-6-EPI-OPHIOBOLIN A] | inactive |

What follows are compounds tested on Bromus sterilis (assay: Herbicidal activity against Bromus sterilis assessed as diameter of leaf necrosis at 100 ug/ml measured after 2 days post compound treatment by leaf puncture assay).
Format: functional
Outline: as §1

| Compound | Activity |
| --- | --- |
| CC(C)=C[C@H]1C[C@H](C)[C@]2(CC[C@]3(C)C[C@@H]4C(C)=CC(=O)[C@H]4/C(C=O)=C\C[C@H]32)O1 [3-ANHYDRO-6-EPI-OPHIOBOLIN A] | 1 mm |

The compounds below were run on Cynodon dactylon (assay: Herbicidal activity against Cynodon dactylon assessed as diameter of leaf necrosis at 50 ug/ml measured after 2 days post compound treatment by leaf puncture assay).
Format: functional
Outline: as §1

| Compound | Activity |
| --- | --- |
| CC(C)=C[C@H]1C[C@H](C)[C@]2(CC[C@]3(C)C[C@@H]4C(C)=CC(=O)[C@H]4/C(C=O)=C\C[C@H]32)O1 [3-ANHYDRO-6-EPI-OPHIOBOLIN A] | inactive |

What follows are compounds tested on Avena sterilis subsp. ludoviciana (assay: Herbicidal activity against Avena sterilis subsp. ludoviciana assessed as diameter of leaf necrosis at 250 ug/ml measured after 2 days post compound treatment by leaf puncture assay).
Format: functional
Outline: as §1

| Compound | Activity |
| --- | --- |
| CC(C)=C[C@H]1C[C@H](C)[C@]2(CC[C@]3(C)C[C@@H]4C(C)=CC(=O)[C@H]4/C(C=O)=C\C[C@H]32)O1 [3-ANHYDRO-6-EPI-OPHIOBOLIN A] | inactive |

What follows are compounds tested on Sonchus oleraceus (assay: Herbicidal activity against Sonchus oleraceus assessed as diameter of leaf necrosis at 50 ug/ml measured after 2 days post-compound treatment by leaf puncture assay).
Format: functional
Outline: as §1

| Compound | Activity |
| --- | --- |
| CC(C)=C[C@H]1C[C@H](C)[C@]2(CC[C@]3(C)C[C@@H]4C(C)=CC(=O)[C@H]4/C(C=O)=C\C[C@H]32)O1 [3-ANHYDRO-6-EPI-OPHIOBOLIN A] | inactive |

What follows are compounds tested on Convolvulus arvensis (assay: Herbicidal activity against Convolvulus arvensis assessed as diameter of leaf necrosis at 250 ug/ml measured after 2 days post compound treatment by leaf puncture assay).
Format: functional
Outline: as §1

| Compound | Activity |
| --- | --- |
| CC(C)=C[C@H]1C[C@H](C)[C@]2(CC[C@]3(C)C[C@@H]4C(C)=CC(=O)[C@H]4/C(C=O)=C\C[C@H]32)O1 [3-ANHYDRO-6-EPI-OPHIOBOLIN A] | inactive |

The compounds below were run on Setaria viridis (assay: Herbicidal activity against Setaria viridis assessed as diameter of leaf necrosis at 50 ug/ml measured after 2 days post compound treatment by leaf puncture assay).
Format: functional
Outline: as §1

| Compound | Activity |
| --- | --- |
| CC(C)=C[C@H]1C[C@H](C)[C@]2(CC[C@]3(C)C[C@@H]4C(C)=CC(=O)[C@H]4/C(C=O)=C\C[C@H]32)O1 [3-ANHYDRO-6-EPI-OPHIOBOLIN A] | 2 mm |

The compounds below were run on Phalaris canariensis (assay: Herbicidal activity against Phalaris canariensis assessed as diameter of leaf necrosis at 100 ug/ml measured after 2 days post compound treatment by leaf puncture assay).
Format: functional
Outline: as §1

| Compound | Activity |
| --- | --- |
| CC(C)=C[C@H]1C[C@H](C)[C@]2(CC[C@]3(C)C[C@@H]4C(C)=CC(=O)[C@H]4/C(C=O)=C\C[C@H]32)O1 [3-ANHYDRO-6-EPI-OPHIOBOLIN A] | 1 mm |

These compounds were tested on Bromus sterilis (assay: Herbicidal activity against Bromus sterilis assessed as diameter of leaf necrosis at 50 ug/ml measured after 2 days post compound treatment by leaf puncture assay).
Format: functional
Outline: as §1

| Compound | Activity |
| --- | --- |
| CC(C)=C[C@H]1C[C@H](C)[C@]2(CC[C@]3(C)C[C@@H]4C(C)=CC(=O)[C@H]4/C(C=O)=C\C[C@H]32)O1 [3-ANHYDRO-6-EPI-OPHIOBOLIN A] | 1 mm |

These compounds were tested on Echinochloa crus-galli (assay: Herbicidal activity against Echinochloa crus-galli (barnyard grass) assessed as diameter of leaf necrosis at 100 ug/ml measured after 2 days post compound treatment by leaf puncture assay).
Format: functional
Outline: as §1

| Compound | Activity |
| --- | --- |
| CC(C)=C[C@H]1C[C@H](C)[C@]2(CC[C@]3(C)C[C@@H]4C(C)=CC(=O)[C@H]4/C(C=O)=C\C[C@H]32)O1 [3-ANHYDRO-6-EPI-OPHIOBOLIN A] | 1 mm |

What follows are compounds tested on Oloptum miliaceum (assay: Herbicidal activity against Piptatherum miliaceum assessed as diameter of leaf necrosis at 100 ug/ml measured after 2 days post compound treatment by leaf puncture assay).
Format: functional
Outline: as §1

| Compound | Activity |
| --- | --- |
| CC(C)=C[C@H]1C[C@H](C)[C@]2(CC[C@]3(C)C[C@@H]4C(C)=CC(=O)[C@H]4/C(C=O)=C\C[C@H]32)O1 [3-ANHYDRO-6-EPI-OPHIOBOLIN A] | 1 mm |

What follows are compounds tested on Digitaria sanguinalis (assay: Herbicidal activity against Digitaria sanguinalis (hairy crabgrass) assessed as diameter of leaf necrosis at 250 ug/ml measured after 2 days post compound treatment by leaf puncture assay).
Format: functional
Outline: as §1

| Compound | Activity |
| --- | --- |
| CC(C)=C[C@H]1C[C@H](C)[C@]2(CC[C@]3(C)C[C@@H]4C(C)=CC(=O)[C@H]4/C(C=O)=C\C[C@H]32)O1 [3-ANHYDRO-6-EPI-OPHIOBOLIN A] | 1 mm |

What follows are compounds tested on Chenopodium album (assay: Herbicidal activity against Chenopodium album assessed as diameter of leaf necrosis at 50 ug/ml measured after 2 days post compound treatment by leaf puncture assay).
Format: functional
Outline: as §1

| Compound | Activity |
| --- | --- |
| CC(C)=C[C@H]1C[C@H](C)[C@]2(CC[C@]3(C)C[C@@H]4C(C)=CC(=O)[C@H]4/C(C=O)=C\C[C@H]32)O1 [3-ANHYDRO-6-EPI-OPHIOBOLIN A] | inactive |

Each compound was assayed on Diplotaxis erucoides (assay: Herbicidal activity against Diplotaxis erucoides assessed as diameter of leaf necrosis at 100 ug/ml measured after 2 days post compound treatment by leaf puncture assay).
Format: functional
Outline: as §1

| Compound | Activity |
| --- | --- |
| CC(C)=C[C@H]1C[C@H](C)[C@]2(CC[C@]3(C)C[C@@H]4C(C)=CC(=O)[C@H]4/C(C=O)=C\C[C@H]32)O1 [3-ANHYDRO-6-EPI-OPHIOBOLIN A] | >3 mm |

Each compound was assayed on Amaranthus retroflexus (assay: Herbicidal activity against Amaranthus retroflexus assessed as diameter of leaf necrosis at 50 ug/ml measured after 2 days post compound treatment by leaf puncture assay).
Format: functional
Outline: as §1

| Compound | Activity |
| --- | --- |
| CC(C)=C[C@H]1C[C@H](C)[C@]2(CC[C@]3(C)C[C@@H]4C(C)=CC(=O)[C@H]4/C(C=O)=C\C[C@H]32)O1 [3-ANHYDRO-6-EPI-OPHIOBOLIN A] | inactive |
